Assay results: publication PMC11962390 (Molecular Cancer Therapeutics, 2025)

Key:
primary HGSC organoids = assay: Organoid drug-response profiling, whole panel; type: cell-based, human; conditions: 96 hours
Outline: (§1)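 Patient-derived HGSC organoids were embedded in BME-2 droplets in 384-well ultralow-attachment plates and grown 7–10 days with medium changes every 2–3 days. Test compounds were added in five 10-fold dilutions, with DMSO and 10 μmol/L bortezomib as controls. After 96 h at 37°C, wells were stained 2 h with CellTox Green and Hoechst 33342 (5 μg/mL final) and imaged confocally. Survival was normalized to controls and fitted by four-parameter fit (bottom 0), mean ± SD, n = 2.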

OV-UM32.1 cells = assay: 3D CellTiter-Glo cell viability assay; type: cell-based, human; conditions: OV-UM32.1, 3D, 48 hours
OV-UM50.2 cells = assay: 3D CellTiter-Glo cell viability assay; type: cell-based, human; conditions: OV-UM50.2, 3D, 48 hours
OV-UM52.1 cells = assay: 3D CellTiter-Glo cell viability assay; type: cell-based, human; conditions: OV-UM52.1, 3D, 48 hours
Outline: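 Primary HGSC cells were grown as 3D spheres in MammoCult with supplement on ultralow-attachment plates and treated with a dose curve of test compound. CellTiter-Glo 3D luminescence was read after 48 h. Values were expressed relative to DMSO (mean ± SEM, n = 3). The curve was fitted with bottom constrained to 0 and top to 1.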

OV81-CP40 cells [1] = assay: MTT cell viability assay; type: cell-based, human
OV231-CP30 cells [2] = assay: MTT cell viability assay; type: cell-based, human
OV81-CP40 spheres = assay: 3D CellTiter-Glo cell viability assay of spheres; type: cell-based, human; conditions: OV81-CP40 grown in 3D (spheroids), 48 hours
Outline: (§2)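 Cells (500) were seeded in MammoCult with proliferation supplement in ultralow-attachment 96-well plates to form spheres. Seven days after plating, the spheres were treated with the test compound. CellTiter-Glo 3D luminescence was read 48 h later. Dose–response curves were fitted by sigmoidal variable-slope fit.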

OV231-CP30 spheres = assay: 3D CellTiter-Glo cell viability assay of spheres; type: cell-based, human; conditions: OV231-CP30 grown in 3D (spheroids), 48 hours
Outline: as §2

FT237 cells [3] = assay: MTT cell viability assay; type: cell-based, human; conditions: FT237, 48 hours, nondeterminable up to highest dose, Supplementary Fig. S5D
[4] = system: canonical Wnt pathway activation (reporter TOP-GFP) in OV81-CP40 cells; assay: TOP-GFP and FOP-GFP assay; type: cell-based, human; conditions: OV81-CP40, 6 hours, 20 mmol/L LiCl, […] NCB-0846 or 100 nmol/L NVP-2
Outline: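 OV81-CP40 cells stably expressing lentiviral TOP-GFP or FOP-GFP reporters were plated and treated one day later for 6 h with LiCl and/or test compounds. Cells were harvested, PBS-washed and run by flow cytometry at 10,000 cells per sample, gating the top ~10% GFP-positive cells. Results were given as TOP/FOP, mean ± SEM, n = 3, by one-way ANOVA.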

OV81-CP40 cells [5] = assay: CellTiter-Glo cell viability assay; type: cell-based, human
OV231-CP30 cells [6] = assay: CellTiter-Glo cell viability assay; type: cell-based, human; conditions: OV231-CP30, 48 hours, Fig. 2B
Outline: (§3)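 2D culture in the cells' own medium in 96-well plates. Cells were treated with a dose curve of test compound one day after plating. CellTiter-Glo luminescence was read after 48 h. Viability was expressed as fold change to DMSO (mean ± SEM, n = 3). EC50 came from a sigmoidal variable-slope fit.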

FT237 cells [7] = assay: CellTiter-Glo cell viability assay; type: cell-based, human; conditions: nonmalignant fallopian tube secretory cell line FT237, 48 hours
Outline: as §3

FT194 cells = assay: CellTiter-Glo cell viability assay; type: cell-based, human; conditions: nonmalignant fallopian tube secretory cell line FT194, 48 hours
Outline: as §3

JHUEM7 cells = assay: MTT cell viability assay; type: cell-based, human; conditions: TNIK-null JHUEM7, 48 hours, Fig. 3K
HEC1B cells = assay: MTT cell viability assay; type: cell-based, human; conditions: dose response up to 10 μmol/L, 48 hours, unable to generate an EC50
[8] = system: P8_rAsc patient-derived organoid; assay: Organoid drug-response profiling; type: cell-based, human; conditions: 96 hours
Outline: as §1

[9] = system: P10_rPlfl patient-derived organoid; assay: Organoid drug-response profiling; type: cell-based, human; conditions: organoid P10_rPIfl, 96 hours
Outline: as §1

[10] = system: P12_rPer patient-derived organoid; assay: Organoid drug-response profiling; type: cell-based, human; conditions: 96 hours
Outline: as §1

[11] = system: panel of 377 human wild-type kinases; assay: Kinase selectivity profiling, KinaseProfiler; type: biochemical; conditions: of 377 human wildtype kinases
Outline: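 Radiometric 33P transfer from [γ-33P]ATP to peptide/protein substrates was used, in 8 mmol/L MOPS pH 7.0 with 0.2 mmol/L EDTA and kinase-specific metal supplements. Lipid and atypical kinases were run by HTRF in HEPES buffer. […] Output was % activity remaining, with full inhibition set by reference inhibitors.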

[12] = OV81-CP40, MTT used to generate CI, Fig. 2D

## N.N.O=C([O-])C1(C(=O)[O-])CCC1.[Pt+2] [Carboplatin, carboplatin]
Primary HGSC organoids; all 13 organoids tested, at 10 μmol/L
  survival: ≥ 50%
Primary HGSC organoids; five of the 13 organoids
  IC50: < 100000 nM
Primary HGSC organoids; only one organoid, at 100 μmol/L
  reduction in survival: greater than 70%

## N.N.[Cl][Pt][Cl] [cisplatin]
OV-UM32.1 cells
  EC50: 12900 nM
OV-UM50.2 cells
  EC50: 22200 nM
OV-UM52.1 cells
  EC50: 9630 nM
OV81-CP40 cells [1]; [12]
  EC50: non determinable (ND)

## OC1CCC(Oc2cccc3cnc(Nc4ccc5nc[nH]c5c4)nc23)CC1 (stereo not shown) [NCB-0970]
OV81-CP40 cells [1]; read-out: 48-hour EC50, OV81-CP40, 48 hours, Supplementary Fig. S2E
  EC50: 9920 nM
OV231-CP30 cells [2]; read-out: 48-hour EC50, OV231-CP30, 48 hours, Supplementary Fig. S2E
  EC50: 3640 nM

## COC[C@@H](C)NC1CCC(Nc2cc(-c3cccc(NCC4(C#N)CCOCC4)n3)c(Cl)cn2)CC1 (stereo partly shown) [NVP-2]
OV81-CP40 spheres
  EC50: 52.1 nM
OV231-CP30 spheres
  EC50: 60.3 nM
OV81-CP40 cells [1]; OV81-CP40, 48 hours, Supplementary Fig. S5D
  EC50: 12.7 nM
FT237 cells [3]
  EC50: > 80 nM
[4]
  TOP-GFP induction after LiCl addition: significantly decrease

## OC1CCC(Oc2cccc3cnc(Nc4ccc5nc[nH]c5c4)nc23)CC1 (stereo not shown) [NCB-0846]
OV81-CP40 spheres
  EC50: 710 nM
OV231-CP30 spheres
  EC50: 1590 nM
OV-UM32.1 cells
  EC50: 4330 nM
OV-UM50.2 cells
  EC50: 1600 nM
OV-UM52.1 cells
  EC50: 2610 nM
OV81-CP40 cells [5]; OV81-CP40, 48 hours, Fig. 2B
  EC50: 465 nM
OV81-CP40 cells [5]; OV81-CP40, LiCl+-treated cells (20 mmol/L LiCl), 48 hours, Fig. 3A
  EC50: 2120 nM
OV81-CP40 cells [5]; OV81-CP40, LiCl−-treated cells, 48 hours, Fig. 3A
  EC50: 585 nM
OV81-CP40 cells [5]; OV81-CP40 transfected with siCDK9 9, 48 hours, Fig. 5C
  EC50: 161 nM
OV81-CP40 cells [5]; OV81-CP40 transfected with siCDK9 11, 48 hours, Fig. 5C
  EC50: 142 nM
OV81-CP40 cells [5]; OV81-CP40 transfected with siControl, 48 hours, Fig. 5C
  EC50: 399 nM
OV231-CP30 cells [6]
  EC50: 584 nM
FT237 cells [7]
  response of cell viability to dose curve: minimally responsive
FT194 cells
  response of cell viability to dose curve: minimally responsive
OV81-CP40 cells [1]; [12]
  EC50: 464 nM
OV231-CP30 cells [2]; OV231-CP30, MTT used to generate CI, Fig. 2D
  EC50: 440 nM
JHUEM7 cells
  reduction in cell viability at maximal doses: ~50%
HEC1B cells
  EC50: > 10000 nM
[8]
  IC50: > 10000 nM
[9]
  IC50: > 10000 nM
[10]
  IC50: 4020 nM
[11]
  number of kinase hits: 175
[4]
  TOP-GFP induction after LiCl addition: significantly decrease
